In the library only some 5.8% were active in any assay of this set; here they are far more common.
T cruzi growth-1: T. cruzi proliferation inhibition; 77,000 compounds, 5.9% hits; inhibition, % at 8.34 µM; T. cruzi beta-gal in NIH3T3, GalScreen luminescence, 90 h;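 active = mean inhibition above about 93%, with at least 55% of replicates each passing it, limit read from the data, passing the limit was not always enough; inconclusive = only one of those two conditions holds; inactive = neither condition holds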
KDM4C inh: KDM4C (human) demethylase inhibition; GST-KDM4C 2-372, H3K9me3 peptide, LANCE TR-FRET; 96,000 compounds, 0.15% hits; inhibition, % at 12.5 µM; Q9H3R0;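 active = mean replicate inhibition above about 25%, with at least 55% of replicates also reaching it, limit read from the data, passing the limit was not always enough; inconclusive = only one of those two conditions met; inactive = neither condition met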
Target sequence (Q9H3R0 2-372 limits assumed): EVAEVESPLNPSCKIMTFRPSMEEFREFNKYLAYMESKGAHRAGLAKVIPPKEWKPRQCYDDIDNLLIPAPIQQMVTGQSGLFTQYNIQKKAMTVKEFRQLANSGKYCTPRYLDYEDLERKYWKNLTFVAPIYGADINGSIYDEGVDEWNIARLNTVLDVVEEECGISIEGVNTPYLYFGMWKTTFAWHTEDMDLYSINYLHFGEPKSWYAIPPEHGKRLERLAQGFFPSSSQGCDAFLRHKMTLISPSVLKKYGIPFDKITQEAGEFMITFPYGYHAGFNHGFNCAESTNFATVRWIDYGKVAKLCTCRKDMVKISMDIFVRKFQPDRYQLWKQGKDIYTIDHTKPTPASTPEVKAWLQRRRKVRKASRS
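Material: GST-tagged GASC-1 (JMJD2C) catalytic fragment, aa 2-372. Input: enzyme final amount 10 nM. Medium: HEPES buffer, pH 7.5, plus ascorbate. Reagent: H3K9me3 peptide substrate, Fe(II), 2-oxoglutarate. Doses: single dose. Times: reaction 30 min RT, detection step 1 h RT. Measured by: LANCE TR-FRET. Evaluation: Fall in 671/618 emission ratio as inhibition.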
Pf Dd2 inh: blocks growth of Plasmodium falciparum Dd2 parasites | activity change, % at 10 µM | P. falciparum Dd2 growth, SYBR Green, 72 h; active compounds read low | AID 1159554 | 94,000 compounds, 2.3% hits; in the data active = activity change below about -80%; inconclusive = no clear call, values can overlap the other calls
IDH1 R132H inh: IDH1 R132H (human) inhibition; O75874; inhibition, % at 10 µM; 70,000 compounds, 0.18% hits; IDH1 R132H reductase, diaphorase/resazurin fluorescence, 60 min; in the data active = inhibition above about 34%; inconclusive = no clear call, values can overlap the other calls; inactive = below about 11%
Target sequence (O75874 whole entry R132H): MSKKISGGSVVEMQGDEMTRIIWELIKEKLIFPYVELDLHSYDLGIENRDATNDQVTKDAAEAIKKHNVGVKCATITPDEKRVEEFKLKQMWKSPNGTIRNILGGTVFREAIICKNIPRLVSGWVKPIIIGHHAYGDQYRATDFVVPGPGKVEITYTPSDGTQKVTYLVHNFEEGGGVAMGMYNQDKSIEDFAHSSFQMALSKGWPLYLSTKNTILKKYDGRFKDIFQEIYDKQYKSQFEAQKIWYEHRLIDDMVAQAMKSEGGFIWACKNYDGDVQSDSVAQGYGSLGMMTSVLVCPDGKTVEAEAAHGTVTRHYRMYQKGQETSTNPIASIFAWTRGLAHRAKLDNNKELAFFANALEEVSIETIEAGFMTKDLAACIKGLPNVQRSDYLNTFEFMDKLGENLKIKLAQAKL
T cruzi growth-2: inhibitors of T. cruzi proliferation | inhibition, % at 8.35 µM | AID 651739 | 5,600 compounds, 72% hits | shares compounds with T cruzi growth-1 | T. cruzi beta-gal in NIH3T3, GalScreen luminescence, 90 h;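 active = mean replicate inhibition above about 95% and at least 55% of replicates individually reaching it, limit read from the data; inconclusive = only one of the two criteria is met; inactive = neither criterion is met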
T cruzi growth-3: inhibitors of T. cruzi proliferation | inhibition, % at 2.09 µM | T. cruzi beta-gal in NIH3T3, GalScreen luminescence, 90 h | shares compounds with T cruzi growth-1 | 5,600 compounds, 21% hits;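 active = mean inhibition above about 95%, with at least 55% of replicates also reaching it, limit read from the data; inconclusive = meets just one of the two conditions; inactive = meets neither condition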
3T3 cytotox: kills mouse NIH/3T3 fibroblasts; shares compounds with T cruzi growth-1; NIH/3T3 viability, CellTiter-Glo ATP luminescence, 90 h; cytotoxicity (signal decrease), % at 8.35 µM; 5,600 compounds, 14% hits; AID 651742;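 active = mean signal decrease across replicates above about 35% based on untreated-well scatter, with enough replicates individually passing, limit read from the data; inconclusive = no rule stated though some were filed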
3T3 cytotox 2: NIH/3T3 (mouse) viability loss; shares compounds with T cruzi growth-1; NIH/3T3 viability, CellTiter-Glo ATP luminescence, 90 h; inhibition, % at 24.9 µM; 5,600 compounds, 56% hits; AID 651744;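 active = mean loss of cell viability signal at or above a set limit, and enough replicates individually reaching it; inconclusive = meets only the mean limit or only the replicate share; inactive = meets neither condition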
Of the large screens only hits and unclear results are named; the others gave an inactive call (follow-up assays come after a bar, where shown); ! = repeats disagree.

C[C@@H]1CN([C@H](C)CO)C(=O)c2cccc(N(C)C)c2O[C@H]1CN(C)Cc1ccc(C(F)(F)F)cc1	T cruzi growth-1 101 (no result: IDH1 R132H inh) | T cruzi growth-2 inactive | T cruzi growth-3 inactive | 3T3 cytotox inactive | 3T3 cytotox 2 103
C[C@@H]1CN([C@@H](C)CO)S(=O)(=O)c2ccc(-c3ccccc3F)cc2O[C@@H]1CN(C)Cc1ccncc1	T cruzi growth-1 100.3 | T cruzi growth-2 inconclusive | T cruzi growth-3 inactive | 3T3 cytotox inactive | 3T3 cytotox 2 46.8
C[C@@H]1CN([C@@H](C)CO)S(=O)(=O)c2ccc(C3=CCCCC3)cc2O[C@@H]1CN(C)C(=O)C1CCCCC1	T cruzi growth-1 119.2 (no result: IDH1 R132H inh) | T cruzi growth-2 104.6 | T cruzi growth-3 inactive | 3T3 cytotox inactive | 3T3 cytotox 2 105.9
COc1ccccc1NC(=O)N1CCCCN2[C@H](CO)[C@H](c3ccc(-c4cccc(C)c4)cc3)[C@@H]2C1	T cruzi growth-1 inconclusive (no result: IDH1 R132H inh) | T cruzi growth-2 106.6 | T cruzi growth-3 102.7 | 3T3 cytotox inactive | 3T3 cytotox 2 inconclusive
C[C@H]1CCCCO[C@H](CN(C)S(=O)(=O)c2ccc(F)cc2)[C@@H](C)CN([C@@H](C)CO)C(=O)c2cc(NS(=O)(=O)c3ccc(F)cc3)ccc2O1	T cruzi growth-1 99 | T cruzi growth-2 110 | T cruzi growth-3 inactive | 3T3 cytotox inactive | 3T3 cytotox 2 inactive
C[C@H]1CN([C@@H](C)CO)C(=O)c2cc(/C=C/c3ccccc3)cnc2O[C@H]1CN(C)Cc1ccccc1F	T cruzi growth-1 115.6 | T cruzi growth-2 103.9 | T cruzi growth-3 inactive | 3T3 cytotox inactive | 3T3 cytotox 2 41.1
O=C(C[C@H]1C[C@@H]2c3cc(NC(=O)Nc4ccccc4)ccc3O[C@@H]2[C@H](CO)O1)NCc1cccc(F)c1	none
Cc1cccc(NC(=O)C(C)NS(=O)(=O)c2ccccc2)c1 (stereo unspecified)	none (no result: T cruzi growth-1, KDM4C inh, Pf Dd2 inh)
C[C@H]1CN([C@@H](C)CO)C(=O)c2cccc(NC(=O)CCCCCC(=O)Nc3ccccc3N)c2O[C@@H]1CN(C)Cc1ccncc1	none (no result: T cruzi growth-1)
Cc1ccc(S(=O)(=O)NC(C)C(=O)Nc2cc(C(F)(F)F)ccc2Cl)cc1 (stereo unspecified)	none (no result: T cruzi growth-1, KDM4C inh, Pf Dd2 inh)
C/C=C/c1ccc2c(c1)O[C@H](CN(C)C(=O)Nc1cc(F)ccc1F)[C@@H](C)CN([C@H](C)CO)S2(=O)=O	none
C/C=C/c1ccc([C@H]2[C@H](CO)N3CCCCN(S(=O)(=O)c4cccc(C)c4)C[C@@H]23)cc1	T cruzi growth-1 117.8 (no result: IDH1 R132H inh) | T cruzi growth-2 107.0 | T cruzi growth-3 inactive | 3T3 cytotox inactive | 3T3 cytotox 2 104.5
O=C(C[C@@H]1CC[C@@H]2[C@H](COC[C@@H](O)CN2Cc2ccccc2)O1)NCc1ccccc1Cl	T cruzi growth-1 100 (no result: IDH1 R132H inh) | T cruzi growth-2 inactive | T cruzi growth-3 inactive | 3T3 cytotox inactive | 3T3 cytotox 2 inactive
C[C@H](CO)N1C[C@H](C)[C@H](CN(C)C(=O)Nc2cccc3ccccc23)Oc2c(NC(=O)Nc3ccc(C(F)(F)F)cc3)cccc2C1=O	none (no result: KDM4C inh, IDH1 R132H inh)
C[C@@H]1CCCCO[C@H](CN(C)Cc2ccc(C(F)(F)F)cc2)[C@H](C)CN([C@@H](C)CO)C(=O)c2cc(NC(=O)C3CCCCC3)ccc2O1	T cruzi growth-1 117 | T cruzi growth-2 102 | T cruzi growth-3 110 | 3T3 cytotox 57 | 3T3 cytotox 2 73
Cc1ccc(S(=O)(=O)NC(C(=O)Oc2cc3oc(=O)cc(-c4ccccc4)c3cc2Cl)C(C)C)cc1 (stereo unspecified)	none (no result: T cruzi growth-1, KDM4C inh, Pf Dd2 inh)
Cc1ccccc1S(=O)(=O)N1CC[C@@H]2[C@H](CO)Nc3ccc(-c4ccc(C#N)cc4)cc3[C@@H]21	T cruzi growth-1 inconclusive (no result: IDH1 R132H inh) | T cruzi growth-2 98 | T cruzi growth-3 104 | 3T3 cytotox inconclusive | 3T3 cytotox 2 67
C[C@@H]1CCCCO[C@H](CN(C)Cc2ccccc2)[C@@H](C)CN([C@@H](C)CO)C(=O)c2cc(NC(=O)CCCCCC(=O)Nc3ccccc3N)ccc2O1	none (no result: IDH1 R132H inh)
C[C@@H]1CN([C@H](C)CO)C(=O)c2cc(NS(=O)(=O)c3ccc(F)cc3)ccc2O[C@@H](C)CCCCO[C@@H]1CN(C)S(=O)(=O)c1ccc(F)cc1	T cruzi growth-1 107.2 (no result: IDH1 R132H inh) | T cruzi growth-2 103.0 | T cruzi growth-3 inactive | 3T3 cytotox inactive | 3T3 cytotox 2 inactive
C/C=C/c1ccc2c(c1)O[C@@H](CN(C)C(=O)Nc1ccccc1)[C@H](C)CN([C@H](C)CO)S2(=O)=O	none
C/C=C/c1ccc2c(c1)O[C@H](CN(C)C(=O)Nc1cccc(F)c1)[C@@H](C)CN([C@H](C)CO)S2(=O)=O	none
COc1cccc(-c2ccc([C@H]3[C@@H](CO)N(C(=O)Cc4ccccc4)[C@H]3C#N)cc2)c1	T cruzi growth-1 96.7 (no result: IDH1 R132H inh) | T cruzi growth-2 95.7 | T cruzi growth-3 98.5 | 3T3 cytotox inactive | 3T3 cytotox 2 36.7
O=C(CN1CCOCC1)N1CCCCN2[C@H](C1)[C@H](c1ccc(C#Cc3ccccc3F)cc1)[C@@H]2CO	T cruzi growth-1 107 (no result: IDH1 R132H inh) | T cruzi growth-2 inactive | T cruzi growth-3 inactive | 3T3 cytotox inactive | 3T3 cytotox 2 89
N#Cc1ccc(-c2ccc3c(c2)[C@@H]2[C@@H](CCN2Cc2ccc4c(c2)OCO4)[C@@H](CO)N3)cc1	T cruzi growth-1 101 (no result: IDH1 R132H inh) | T cruzi growth-2 105 | T cruzi growth-3 102 | 3T3 cytotox inactive | 3T3 cytotox 2 106
O=C(C1CC1)N1CC[C@@H]2[C@H](CO)Nc3ccc(-c4cccc(F)c4)cc3[C@@H]21	T cruzi growth-1 116 (no result: IDH1 R132H inh) | T cruzi growth-2 104 | T cruzi growth-3 inactive | 3T3 cytotox inactive | 3T3 cytotox 2 inactive
C[C@H](CO)N1C[C@H](C)[C@@H](CN(C)C(=O)Nc2ccc(C(F)(F)F)cc2)Oc2c(NC(=O)c3nc4ccccc4s3)cccc2C1=O	T cruzi growth-1 91.5 | T cruzi growth-2 inactive | T cruzi growth-3 inactive | 3T3 cytotox inactive | 3T3 cytotox 2 64.0
COc1ccc(CNC(=O)c2cc3c(c(-c4cccc(-c5cccc(C#N)c5)c4)n2)[C@@H](CCO)N([S@](=O)C(C)(C)C)C3)cc1	T cruzi growth-1 inconclusive | T cruzi growth-2 107 | T cruzi growth-3 100 | 3T3 cytotox inactive | 3T3 cytotox 2 45
CCS(=O)(=O)N1CCCCN2[C@H](CO)[C@@H](c3ccc(-c4ccccc4F)cc3)[C@@H]2C1	T cruzi growth-1 inconclusive (no result: IDH1 R132H inh) | T cruzi growth-2 103 | T cruzi growth-3 inactive | 3T3 cytotox inactive | 3T3 cytotox 2 inactive
